From ChEMBL document CHEMBL4130533, “Cytotoxic Cardiac Glycoside Constituents of Vallaris glabra Leaves” (J Nat Prod, 2017)

What was measured:
HT-29 = experiment: Antiproliferative activity against human HT-29 cells by MTT assay; assay type: functional, cell-based
Summary of the method: (§1)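 Antiproliferative MTT (microculture tetrazolium) assay run by a previously reported protocol, giving IC50 values. Cell lines came from ATCC: HeLaS3 cervix adenocarcinoma (CCL-2.2), A549 lung carcinoma (CCL-185), HT-29 colorectal adenocarcinoma (HTB-38), and nontumorigenic normal African green monkey kidney Vero (CCL-81).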

A549 = experiment: Antiproliferative activity against human A549 cells by MTT assay; assay type: functional, cell-based; summary of the method: as §1
Vero = experiment: Antiproliferative activity against African green monkey Vero cells by MTT assay; assay type: cell-based; conditions: Chlorocebus sabaeus; summary of the method: as §1
HeLa S3 = experiment: Antiproliferative activity against human HeLaS3 cells by MTT assay; assay type: functional, cell-based; summary of the method: as §1

| SMILES | IC50 (HT-29) [µM] | IC50 (A549) [µM] | IC50 (Vero) [µM] | IC50 (HeLa S3) [µM] |
| --- | --- | --- | --- | --- |
| CO[C@@H]1[C@@H](O)[C@H](O[C@H]2CC[C@@]3(C)[C@H](CC[C@@H]4[C@@H]3CC[C@]3(C)[C@@H](C5=CC(=O)OC5)[C@@H](OC(C)=O)C[C@]43O)C2)O[C@@H](C)[C@@H]1O[C@@H]1O[C@H](CO[C@@H]2O[C@H](CO)[C@@H](O)[C@H](O)[C@H]2O)[C@@H](O)[C@H](O)[C@H]1O | 1.6 | 1.2 | 6.9 | 0.5 |
| COc1cc([C@@H]2c3cc4c(cc3[C@@H](O[C@@H]3O[C@@H]5CO[C@@H](C)O[C@H]5[C@H](O)[C@H]3O)[C@H]3COC(=O)[C@H]23)OCO4)cc(OC)c1O [ETOPOSIDE] | 7.6 | > 10 | > 10 | 0.5 |
| CO[C@@H]1[C@@H](O)[C@H](O[C@H]2CC[C@@]3(C)[C@H](CC[C@@H]4[C@@H]3CC[C@]3(C)[C@@H](C5=CC(=O)OC5)[C@@H](O)C[C@]43O)C2)O[C@@H](C)[C@@H]1O[C@@H]1O[C@H](CO)[C@@H](O)[C@H](O)[C@H]1O | 6.4 | 3.8 | > 10 | 6.8 |
| CO[C@H]1[C@@H](O)[C@H](O[C@H]2CC[C@@]3(C)[C@H](CC[C@@H]4[C@@H]3CC[C@]3(C)[C@@H](C5=CC(=O)OC5)[C@@H](OC(C)=O)C[C@]43O)C2)O[C@@H](C)[C@@H]1O[C@@H]1O[C@H](CO)[C@@H](O)[C@H](O)[C@H]1O | 0.2 | 0.1 | 0.7 | 0.2 |
| COc1cccc2c1C(=O)c1c(O)c3c(c(O)c1C2=O)C[C@@](O)(C(=O)CO)C[C@@H]3O[C@H]1C[C@H](N)[C@H](O)[C@H](C)O1 [DOXORUBICIN] | 0.4 | 5 | 6.6 | < 0.1 |
| CO[C@H]1[C@@H](O)[C@H](O[C@H]2CC[C@@]3(C)[C@H](CC[C@@H]4[C@@H]3CC[C@]3(C)C(C5=CC(=O)OC5)=CC[C@]43O)C2)O[C@@H](C)[C@@H]1O[C@@H]1O[C@H](CO)[C@@H](O)[C@H](O)[C@H]1O | 0.8 | 0.3 | 2.5 | 0.7 |
| CO[C@H]1[C@@H](O)[C@H](O[C@H]2CC[C@@]3(C)[C@H](CC[C@@H]4[C@@H]3CC[C@]3(C)[C@@H](C5=CC(=O)OC5)[C@@H](OC(C)=O)C[C@]43O)C2)O[C@@H](C)[C@@H]1O[C@@H]1O[C@H](CO[C@@H]2O[C@H](CO)[C@@H](O)[C@H](O)[C@H]2O)[C@@H](O)[C@H](O)[C@H]1O | 1.4 | 0.6 | 4.8 | 0.4 |
| CO[C@@H]1[C@@H](O)[C@H](C)O[C@@H](O[C@H]2CC[C@@]3(C)[C@H](CC[C@@H]4[C@@H]3CC[C@]3(C)[C@@H](C5=CC(=O)OC5)[C@@H](OC(C)=O)C[C@]43O)C2)[C@@H]1OC(C)=O | 0.1 | 0.5 | 0.2 | 0.04 |
| CO[C@H]1[C@@H](O[C@@H]2O[C@H](CO)[C@@H](O)[C@H](O)[C@H]2O)[C@H](C)O[C@@H](O[C@H]2CC[C@@]3(C)[C@H](CC[C@@H]4[C@@H]3CC[C@]3(C)[C@@H](C5=CC(=O)OC5)[C@@H](OC(C)=O)C[C@]43O)C2)[C@@H]1OC(C)=O | 0.6 | 0.6 | 2.2 | 0.4 |
| CO[C@@H]1[C@@H](O[C@@H]2O[C@H](CO)[C@@H](O)[C@H](O)[C@H]2O)[C@H](C)O[C@@H](O[C@H]2CC[C@@]3(C)[C@H](CC[C@@H]4[C@@H]3CC[C@]3(C)[C@@H](C5=CC(=O)OC5)[C@@H](OC(C)=O)C[C@]43O)C2)[C@@H]1OC(C)=O | 1.9 | 1.5 | 5.8 | 1.4 |
| CO[C@@H]1[C@@H](O[C@@H]2O[C@H](CO)[C@@H](O)[C@H](O)[C@H]2O)[C@H](C)O[C@@H](O[C@H]2CC[C@@]3(C)[C@H](CC[C@@H]4[C@@H]3CC[C@]3(C)C(C5=CC(=O)OC5)=CC[C@]43O)C2)[C@@H]1OC(C)=O | > 10 | > 10 | > 10 | > 10 |
| CO[C@@H]1[C@@H](O)[C@H](O[C@H]2CC[C@@]3(C)[C@H](CC[C@@H]4[C@@H]3CC[C@]3(C)C(C5=CC(=O)OC5)=CC[C@]43O)C2)O[C@@H](C)[C@@H]1O[C@@H]1O[C@H](CO)[C@@H](O)[C@H](O)[C@H]1O | 1.9 | 1.6 | 6.2 | 0.7 |
| CO[C@@H]1[C@@H](O[C@@H]2O[C@H](CO[C@@H]3O[C@H](CO)[C@@H](O)[C@H](O)[C@H]3O)[C@@H](O)[C@H](O)[C@H]2O)[C@H](C)O[C@@H](O[C@H]2CC[C@@]3(C)[C@H](CC[C@@H]4[C@@H]3CC[C@]3(C)[C@@H](C5=CC(=O)OC5)[C@@H](OC(C)=O)C[C@]43O)C2)[C@@H]1OC(C)=O | 5 | 2.1 | > 10 | 1.6 |
| CO[C@@H]1[C@@H](O)[C@H](O[C@H]2CC[C@@]3(C)[C@H](CC[C@@H]4[C@@H]3CC[C@]3(C)[C@@H](C5=CC(=O)OC5)[C@@H](OC(C)=O)C[C@]43O)C2)O[C@@H](C)[C@@H]1O[C@@H]1O[C@H](CO)[C@@H](O)[C@H](O)[C@H]1O | 0.2 | 0.1 | 0.6 | 0.1 |
| CO[C@H]1[C@@H](O)[C@H](C)O[C@@H](O[C@H]2CC[C@@]3(C)[C@H](CC[C@@H]4[C@@H]3CC[C@]3(C)[C@@H](C5=CC(=O)OC5)[C@@H](OC(C)=O)C[C@]43O)C2)[C@@H]1OC(C)=O | 0.1 | 0.03 | 0.3 | 0.1 |
